Each structure is given as a SMILES string.

The record followed here is ChEMBL document CHEMBL3272275, “Synthesis and antiinflammatory activity of some 1,2,3- and 1,2,4-triazolepropionic acids” (J Med Chem, 1978).

The subject of data set [1] is Rattus norvegicus. As to the kind of experiment: Antiinflammatory activity against carrageenan/Evans blue dye-induced pleural effusion rat model assessed as reduction in pleural fluid volume at 0.4 mmol/kg, po administered 1 hr prior challenge measured 6 hrs post challenge relative to phenylbutazone. The data set is classed as functional.
The subject of data set [2] is Rattus norvegicus. Briefly: […] in Freund's adjuvant-induced Lewis rat arthritis model assessed as reduction of uninjected paw volume at 72 mg/kg, po qd administered on day 0 to day 21 of adjuvant challenge measured on day 21 by plethysmometry relative to control. The data set is classed as organism-based. Also on record: dose 72 mg/kg, route oral; scale not given: the % may be the effect or the level left. Particulars: in vivo. The essentials: (§1)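 Male Lewis rats (125-150 g) given an intradermal injection of 0.05 mL of 0.65% Mycobacterium tuberculosis suspension in Freund's adjuvant into the right hind plantar surface on day 0. Negative controls received mineral oil only. Dosing once daily by gavage, groups of six, days 0-21. Injected and uninjected hind-foot volume change over days 0-21 measured plethysmographically. Value is percent reduction relative to controls.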

The subject of data set [3] is Rattus norvegicus. As to the kind of experiment: Antiinflammatory activity in Freund's adjuvant-induced Lewis rat arthritis model assessed as reduction of paw volume at 72 mg/kg, po qd administered on day 0 to day 21 of adjuvant challenge measured on day 7 by plethysmometry relative to control. The data set is classed as functional. Also on record: scale not given: the % may be the effect or the level left.

Data set [4] concerns Rattus norvegicus. As to the kind of experiment: Antiinflammatory activity in Freund's adjuvant-induced Lewis rat arthritis model assessed as reduction of paw volume at 72 mg/kg, po qd administered on day 0 to day 21 of adjuvant challenge measured on day 21 by plethysmometry relative to control. Also on record: scale not given: the % may be the effect or the level left. The data set is classed as functional. The method, boiled down:
as §1

Data set [5] relates to Rattus norvegicus. As to the kind of experiment: Antiinflammatory activity against carrageenan/Evans blue dye-induced pleural effusion rat model assessed as reduction in pleural fluid volume at 0.83 mmol/kg, po administered 1 hr prior challenge measured 6 hrs post challenge relative to control. The data set is classed as functional. More on the design: scale not given: the % may be the effect or the level left.

As to `O=C(O)CCn1nnc(-c2ccccc2)n1`, in the data set with Rattus norvegicus [1], the “fold change (FC)” value is 0.9.
Consider `CC(=O)Oc1ccccc1C(=O)O` [ASPIRIN], for which the Activity in the data set with Rattus norvegicus [2] is on record as -11%; with Rattus norvegicus [3], 37%; in the data set on Rattus norvegicus [4], 5%; with Rattus norvegicus [5] it was 29%.
